Results from paper PMC8113834 (Computational and Structural Biotechnology Journal, 2021).
pKd: −log10 of the molar value. Square brackets hold non-standard residues; d marks the D form. Peptide text beside a SMILES is read from it. pY = N[C@@H](Cc1ccc(OP(=O)(O)O)cc1)C(=O)O

Assays:
[1] = target: T1, SHP2 C-SH2 (SHP2 106–220) (Homo sapiens, UniProt Q06124); assay: Isothermal titration calorimetry, peptide titrated onto C-SH2; type: binding
T1 sequence (Q06124 106-220): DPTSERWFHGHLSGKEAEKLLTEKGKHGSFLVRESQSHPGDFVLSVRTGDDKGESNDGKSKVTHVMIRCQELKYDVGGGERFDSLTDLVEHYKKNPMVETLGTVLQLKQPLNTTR

[2] = target: T2, SHP2 N-SH2 (Homo sapiens, UniProt Q06124); assay: NMR 1H,15N-HSQC titration of N-SH2; type: binding; conditions: 1H,15N-HSQC with increasing peptide; protein 200 μM, 298 K
T2 sequence (Q06124 1-105): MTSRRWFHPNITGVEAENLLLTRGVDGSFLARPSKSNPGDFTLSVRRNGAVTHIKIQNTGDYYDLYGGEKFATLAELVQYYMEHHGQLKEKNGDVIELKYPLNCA

[3] = test system: SHP2 C-SH2; assay: NMR 1H,15N-HSQC titration of C-SH2; type: binding, Human; conditions: 1H,15N-HSQC with increasing peptide; protein 200 μM, 298 K
In short: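 Uniformly 15N-labelled SHP2 C-SH2 is expressed in Tuner (DE3) E. coli in minimal medium with 15NH4Cl. Protein at 200 µM is titrated with increasing stoichiometric ratios of N-acetylated, C-amidated phosphopeptide. CSPs combine 1H and 0.15-weighted 15N shift differences.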

binding to C-SH2 by NMR spectra [3] | Compound | pKd [1] | binding to N-SH2 by NMR spectra [2]
 | CC[C@H](C)[C@H](NC(=O)[C@H](CC(N)=O)NC(=O)[C@@H](NC(=O)[C@H](Cc1ccc(OP(=O)(O)O)cc1)NC(=O)[C@H](CCC(=O)O)NC(=O)[C@H](Cc1c[nH]cn1)NC(=O)CNC(=O)[C@H](CCCCN)NC(=O)[C@H](CCCNC(=N)N)NC(=O)[C@H](CCCCN)NC(C)=O)[C@@H](C)O)C(=O)N[C@@H](CCCCN)C(=O)N[C@@H](Cc1ccc(O)cc1)C(=O)N[C@@H](CO)C(N)=O [SHP2-pY542] (Ac-KRKGHE[pY]TNIKYS-NH2) | 4.55 | neither SHP2-pY542 nor SHP2-pY580 bind significantly
no binding | EDSARVpYENVGLE [SHP2-pY580] |  | neither SHP2-pY542 nor SHP2-pY580 bind significantly
